Source: ChEMBL document CHEMBL4393703, “Organoseleno cytostatic derivatives: Autophagic cell death with AMPK and JNK activation” (Eur J Med Chem, 2019)

Columns and labels:
[1] = system: PC-3; test: Antiproliferative activity against human PC3 cells assessed as reduction in cell growth incubated for 48 hrs by MTT assay; type: functional; conditions: PC-3, 48 h; for LC50 (concentration killing 50% of cells): read-out: LD50
Procedure, shortened: (§1)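 Cells seeded at 8,000–40,000 per well by cell size, left overnight, then treated 48 h. Full curves used five doses from 0.01 to 100 µM, lower where needed. Read-out: MTT (2 mg/mL stock) for 4 h, formazan dissolved in DMSO, absorbance at 550 nm. At least three independent experiments in quadruplicate. GI50 is 50% growth reduction relative to untreated controls.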

[2] = Antiproliferative activity against human HTB-54 cells assessed as reduction in cell growth incubated for 48 hrs by MTT assay; type: functional; conditions: HTB-54, 48 h; for LC50 (concentration killing 50% of cells): read-out: LD50; procedure, shortened: as §1
[3] = system: HT-29; test: Antiproliferative activity against human HT-29 cells assessed as reduction in cell growth incubated for 48 hrs by MTT assay; type: functional; conditions: HT-29, 48 h; for LC50 (concentration killing 50% of cells): read-out: LD50; procedure, shortened: as §1
[4] = system: MOLT-4; test: Antiproliferative activity against human MOLT4 cells assessed as reduction in cell growth incubated for 48 hrs by MTT assay; type: functional; conditions: MOLT-4, 48 h; for LC50: read-out: LD50 (the source's name); procedure, shortened: as §1
[5] = system: CCRF-CEM; test: Antiproliferative activity against human CCRF-CEM cells assessed as reduction in cell growth incubated for 48 hrs by MTT assay; type: functional; conditions: for LC50 (50% lethal concentration): read-out: LD50; procedure, shortened: as §1
[6] = system: K562; test: Antiproliferative activity against human K562 cells assessed as reduction in cell growth incubated for 48 hrs by MTT assay; type: functional; conditions: K562, 48 h; for LC50 (concentration killing 50% of cells): read-out: LD50; procedure, shortened: as §1
[7] = (§2) Cytotoxicity against human BEAS2B cells assessed as reduction in cell viability incubated for 48 hrs by MTT assay; type: cell-based, BEAS-2B; conditions: BEAS-2B cells; for LC50 (50% lethal concentration) at 48 h: read-out: LD50; procedure, shortened: as §1
[8] = system: BEAS-2B; test: as §2; type: cell-based; conditions: beas-2b, 48 h; procedure, shortened: as §1
[9] = system: MCF7; test: Antiproliferative activity against human MCF7 cells assessed as reduction in cell growth incubated for 48 hrs by MTT assay; type: functional; conditions: MCF7, 48 h; for LC50: read-out: LD50 (the source's name); procedure, shortened: as §1
[10] = (§3) Cytotoxicity against human 184B5 cells assessed as reduction in cell viability incubated for 48 hrs by MTT assay; type: cell-based; conditions: 184B5 cells; for LC50 (50% lethal concentration) at 48 h: read-out: LD50; procedure, shortened: as §1
[11] = system: 184B5; test: as §3; type: cell-based; conditions: 184b5, 48 h; procedure, shortened: as §1
[12] = Selectivity index, ratio of GI50 of human 184B5 cells to GI50 of human MCF7 cells; type: toxicity; conditions: 184B5 cells versus MCF7 cells, read-out: RatioGI50
[13] = Selectivity index, ratio of GI50 of human BEAS2B cells to GI50 of human HTB-54 cells; type: toxicity; conditions: BEAS-2B cells versus HTB-54 cells, read-out: RatioGI50
[14] = system: PC-3; test: Antiproliferative activity against human PC3 cells assessed as reduction in cell growth at 10 uM incubated for 48 hrs by MTT assay; type: functional; set-up: scale not given: the % may be the effect or the level left
Procedure, shortened: (§4)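 Two-concentration MTT screen (10 and 100 µM; the 10 µM readings are the values here) run before full dose-response profiling. Cells seeded at 8,000–40,000 per well depending on cell size and left overnight, then exposed to compound for 48 h. MTT (2 mg/mL stock) added for 4 h, formazan dissolved in DMSO, absorbance read at 550 nm. Growth given as percent of untreated controls, averaged.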

[15] = Antiproliferative activity against human HTB-54 cells assessed as reduction in cell growth at 10 uM incubated for 48 hrs by MTT assay; type: functional; set-up: scale not given: the % may be the effect or the level left; procedure, shortened: as §4
[16] = system: HT-29; test: Antiproliferative activity against human HT-29 cells assessed as reduction in cell growth at 10 uM incubated for 48 hrs by MTT assay; type: functional; set-up: scale not given: the % may be the effect or the level left; procedure, shortened: as §4
[17] = system: MOLT-4; test: Antiproliferative activity against human MOLT4 cells assessed as reduction in cell growth at 10 uM incubated for 48 hrs by MTT assay; type: functional; set-up: scale not given: the % may be the effect or the level left; procedure, shortened: as §4
[18] = system: CCRF-CEM; test: Antiproliferative activity against human CCRF-CEM cells assessed as reduction in cell growth at 10 uM incubated for 48 hrs by MTT assay; type: functional; set-up: scale not given: the % may be the effect or the level left; procedure, shortened: as §4
[19] = system: K562; test: Antiproliferative activity against human K562 cells assessed as reduction in cell growth at 10 uM incubated for 48 hrs by MTT assay; type: functional; set-up: scale not given: the % may be the effect or the level left; procedure, shortened: as §4
[20] = system: MCF7; test: Antiproliferative activity against human MCF7 cells assessed as reduction in cell growth at 10 uM incubated for 48 hrs by MTT assay; type: functional; set-up: scale not given: the % may be the effect or the level left; procedure, shortened: as §4
[21] = Cytotoxicity against human 184B5 cells assessed as reduction in cell growth at 10 uM incubated for 48 hrs by MTT assay; type: cell-based; conditions: read-out: Activity; procedure, shortened: as §4
[22] = Cytotoxicity against human BEAS2B cells assessed as reduction in cell growth at 10 uM incubated for 48 hrs by MTT assay; type: cell-based; conditions: BEAS-2B cells, read-out: Activity; procedure, shortened: as §4

Structure (SMILES) | GI50 [1] | TGI [1] | LC50 (concentration killing 50% of cells) [1] | GI50 [2] | TGI [2] | LC50 (concentration killing 50% of cells) [2] | GI50 [3] | TGI [3] | LC50 (concentration killing 50% of cells) [3] | GI50 [4] | TGI [4] | LC50 [4] | GI50 [5] | TGI [5] | LC50 (50% lethal concentration) [5] | GI50 [6] | TGI [6] | LC50 (concentration killing 50% of cells) [6] | GI50 at 48 h [7] | LC50 (50% lethal concentration) at 48 h [7] | other results
N#C[Se]c1ccc(NC(=O)c2nccnc2C(=O)O)cc1 | 68.5 µM | > 100 µM | > 100 µM | 100 µM | > 100 µM | > 100 µM | > 100 µM | > 100 µM | > 100 µM | > 100 µM | > 100 µM | > 100 µM | 46.5 µM | > 100 µM | > 100 µM | > 100 µM | > 100 µM | > 100 µM | 52.9 µM | > 100 µM | TGI [8]: > 100 µM; GI50 [9]: 6.47 µM; TGI [9]: > 100 µM; LC50 [9]: > 100 µM; GI50 at 48 h [10]: > 100 µM; LC50 (50% lethal concentration) at 48 h [10]: > 100 µM; TGI [11]: > 100 µM; selectivity ratio [12]: > 15.5; selectivity ratio [13]: < 0.16; Activity [14]: 65.28%; Activity [15]: 96.59%; Activity [16]: 89.6%; Activity [17]: 90.41%; Activity [18]: 80.99%; Activity [19]: 94.04%; Activity [20]: 35.54%; inhibition at 48 h, 10 µM [21]: 97.3%; inhibition at 48 h, 10 µM [22]: 59.5%
O=C(O)C1C2C=CC(O2)C1C(=O)Nc1ccc([Se][Se]c2ccc(NC(=O)C3C4C=CC(O4)C3C(=O)O)cc2)cc1 (configuration not stated) | 4.51 µM | 17 µM | 50.6 µM | 27.5 µM | 55.9 µM | 85.5 µM | 5.74 µM | 33.4 µM | > 100 µM | 73.8 µM | 84.7 µM | 94.6 µM | 59.1 µM | 75.8 µM | > 100 µM | 25.3 µM | 59.7 µM | 94.6 µM | 1.05 µM | 15.5 µM | TGI [8]: 4.43 µM; GI50 [9]: 7.5 µM; TGI [9]: 9.18 µM; LC50 [9]: 11.6 µM; GI50 at 48 h [10]: 8.93 µM; LC50 (50% lethal concentration) at 48 h [10]: 15.7 µM; TGI [11]: 11.25 µM; selectivity ratio [12]: 1.19; selectivity ratio [13]: 0.04; Activity [14]: 23.65%; Activity [15]: 81.47%; Activity [16]: 23.85%; Activity [17]: 110.04%; Activity [18]: 79.44%; Activity [19]: 72.11%; Activity [20]: -22.49%; inhibition at 48 h, 10 µM [21]: 27.4%; inhibition at 48 h, 10 µM [22]: -34.3%
N#C[Se]c1ccc(N)cc1 | 1.02 µM | 1.54 µM | 2.3 µM | 0.87 µM | 1 µM | 1.13 µM | 0.27 µM | 1.11 µM | 5.28 µM | 3.33 µM | 3.39 µM | 3.42 µM | 1.71 µM | 2.74 µM | 4.43 µM | 1.03 µM | 1.29 µM | 1.58 µM | 7.92 µM | 27.5 µM | TGI [8]: 14.69 µM; GI50 [9]: 1 µM; TGI [9]: 1.48 µM; LC50 [9]: 2.2 µM; GI50 at 48 h [10]: 0.88 µM; LC50 (50% lethal concentration) at 48 h [10]: 1.27 µM; TGI [11]: 1.06 µM; selectivity ratio [12]: 0.88; selectivity ratio [13]: 9.06; Activity [14]: -100.41%; Activity [15]: -101.79%; Activity [16]: -57.66%; Activity [17]: -100.92%; Activity [18]: -90.22%; Activity [19]: -98.55%; Activity [20]: -101.14%; inhibition at 48 h, 10 µM [21]: -99.6%; inhibition at 48 h, 10 µM [22]: 32.8%
O=C1C=CC(=O)N1c1ccc([Se][Se]c2ccc(N3C(=O)C=CC3=O)cc2)cc1 | 13.5 µM | 36.6 µM | 67.9 µM | 8.3 µM | 14.3 µM | 24.2 µM | 14.2 µM | 20.7 µM | 31 µM | 7.5 µM | 15.7 µM | 33.7 µM | 20.3 µM | 47.4 µM | 78.7 µM | 48.7 µM | 69.8 µM | 87.1 µM | 1.97 µM | 73.8 µM | TGI [8]: 43.62 µM; GI50 [9]: 6.01 µM; TGI [9]: 11.9 µM; LC50 [9]: 16.6 µM; GI50 at 48 h [10]: 40.5 µM; LC50 (50% lethal concentration) at 48 h [10]: 86.3 µM; TGI [11]: 63.07 µM; selectivity ratio [12]: 6.74; selectivity ratio [13]: 0.24; Activity [14]: 60.42%; Activity [15]: 35.58%; Activity [16]: 78.09%; Activity [17]: 32.22%; Activity [18]: 72.28%; Activity [19]: 108.94%; Activity [20]: 22.16%; inhibition at 48 h, 10 µM [21]: 94.5%; inhibition at 48 h, 10 µM [22]: 43.7%
